Screening results as filed in PubChem BioAssay.
PMI act – activators of human PMI, primary screen, biochemical, fluorescence intensity, near-Km mannose 6-phosphate | Mannose-6-phosphate isomerase (Homo sapiens), P34949 | purified human PMI, coupled resazurin fluorescence, 20 min; hits give high values; 1 = vehicle control, 0 substrate-free wells | activation factor at 20 µM | hit rate 0.005% among 190,000 | AID 1214, 2008;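 active = activation factor of 2 or more at 20 µM, relative to plate controls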
Target sequence (P34949 whole entry, looked up): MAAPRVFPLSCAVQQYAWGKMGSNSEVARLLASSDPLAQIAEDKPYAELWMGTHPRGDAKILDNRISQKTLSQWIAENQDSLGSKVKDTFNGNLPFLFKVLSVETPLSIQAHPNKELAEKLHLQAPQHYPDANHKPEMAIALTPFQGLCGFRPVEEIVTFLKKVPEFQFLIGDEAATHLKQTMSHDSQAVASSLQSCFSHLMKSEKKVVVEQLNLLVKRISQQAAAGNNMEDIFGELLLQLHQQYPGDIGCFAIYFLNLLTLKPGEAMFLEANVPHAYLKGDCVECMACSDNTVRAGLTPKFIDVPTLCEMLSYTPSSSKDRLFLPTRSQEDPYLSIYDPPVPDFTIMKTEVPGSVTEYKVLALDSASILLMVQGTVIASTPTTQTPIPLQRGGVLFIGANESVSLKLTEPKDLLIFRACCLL
Lmaj promast – Leishmania major promastigote growth inhibition, primary screen; inhibition, % at 10 µM; Leishmania major promastigotes, resazurin fluorescence viability; hit rate 9% among 200,000; AID 1063, 2008; in the data active = inhibition above about 50%;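 also: promastigotes grown with compound for 44 hours at 28 °C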
Diaphorase act – compounds boosting diaphorase resazurin reduction – biochemical, uHTS, resorufin fluorescence, counter-screen for diaphorase-coupled primary assays, primary screen; Diaphorase/resazurin coupled assay, 16 min; hits give high values; 1 = vehicle wells, 0 = NADH-free wells; activation factor at 20 µM; hit rate 0.005% among 190,000;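 active = diaphorase activity raised at least twofold by the compound at 20 µM; inactive = activation factor below 2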
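Material: Purified diaphorase enzyme from Clostridium kluyveri | Buffer or medium: 50 mM HEPES pH 7.4 with 4.542 mM MgCl2, 0.005% Tween 20 | Times: 16 min enzyme reaction, ambient temperature | Signal: Red resorufin fluorescence at 544/590 nm excitation/emission | Measure: Increased resorufin signal from activators or reducing compounds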
WT yeast gro inh – growth inhibition of WT strain, primary screen, mitochondrial fusion inhibitor project, WT and mutant strains, chemical genetic; inhibition, % at 10 µM; hit rate 2.1% among 190,000; mitochondrial fusion phenotypic screen; in the data active = inhibition above about 58%; tested in S. cerevisiae
PMI act satM6P – human PMI activators, high substrate, primary screen, biochemical, fluorescence intensity, near-saturating mannose 6-phosphate; activation factor at 20 µM; hit rate 0.34% among 190,000; coupled PMI enzyme assay, resazurin fluorescence, 20 min; hits give high values; 1 = untreated enzyme, 0 = substrate-free blank; Mannose-6-phosphate isomerase (Homo sapiens), P34949;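 active = activation factor of 2 or more at 20 µM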
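test system = human PMI in coupled enzyme assay | medium = HEPES-buffered pH 7.4 with magnesium and detergent | also added = 1.0 mM mannose-6-phosphate substrate with 0.22 mM NADP+ | compound = 20 µM single dose | times = 20 min incubation at room temperature | measured by = resorufin fluorescence (Ex 544/Em 590 nm) from resazurin via diaphorase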
Of the large screens only hits and unclear results are named; the others gave an inactive call. In the library only some 10% were active in any assay of this set; here they are far more common.

CCN1CCN(c2ncc3c(n2)CC(c2ccc(OC)c(OC)c2)CC3=O)CC1 (centres undefined)	Lmaj promast 99
COc1ccc2c(C)cc(SCC(=O)Nc3cccnc3Cl)nc2c1	none
CCc1nn2cc(C(=O)c3cc(Cl)ccc3O)cnc2c1-c1ccc(F)cc1	WT yeast gro inh 80.8
COc1cc(/C=N/NC(=O)c2c(-c3ccccc3)noc2C)ccc1O	none
CCN(CC)S(=O)(=O)c1ccc(NC(=O)Nc2cccc(C(F)(F)F)c2)cc1	none
CCOC(=O)c1c(C)[nH]c(C)c1C(=O)COC(=O)c1cc2ccccc2cc1O	WT yeast gro inh 74
Cc1ccc(C2=NN(CCC(=O)NCCC(C)C)C(=O)CC2)cc1	Lmaj promast 73
O=C(O)c1csc(-n2nc(-c3ccccc3)cc2C(F)(F)F)n1	none
COc1ccc(S(=O)(=O)N2CCCCCC2)cc1C(=O)OCc1c(C)noc1C	WT yeast gro inh 97
Cc1ccc(Nc2nc(N)c([N+](=O)[O-])c(N3CCC(C)CC3)n2)cc1C	WT yeast gro inh 95
Cc1ccc2cc(C#N)c(NCCNC(=O)C3CC3)nc2c1C	none
O=[N+]([O-])c1nn(-c2ccc3c(c2)OCCO3)n(O)c1=NC1CCCCCC1	Lmaj promast 87
Cc1ccc(C)c(NS(=O)(=O)c2cc(C(=O)Nc3cccc(N(C)S(C)(=O)=O)c3)ccc2C)c1	Lmaj promast 90.4
Cc1cc(C(=O)Nc2nc3c(C)cccc3s2)c(C)o1	none
Cc1ccc(NC(=O)COC(=O)Cn2cnc3c2c(=O)n(C)c(=O)n3C)c(Cl)c1	none
CC(=O)Nc1ccc(/C=N/Nc2nc3ccccc3[nH]2)cc1	Lmaj promast 99.7
CC(=O)Nc1ccc(S(=O)(=O)NC(C)C(=O)NCCc2ccc(F)cc2)cc1 (centres undefined)	none
CCCOC(=O)CN1C(=O)c2ccccc2C1=O	WT yeast gro inh 79
COc1ccc(/C=C/c2nc3ccccc3n2C)cc1	Lmaj promast 85
S=C(NCCc1ccccc1)NC1CC2CCC(C1)N2Cc1ccccc1 (centres undefined)	Lmaj promast 94
COc1ccccc1N(CC(O)Cn1c(C)nc2ccccc21)S(=O)(=O)c1ccccc1 (centres undefined)	none
CCCNC(=O)CC(NS(=O)(=O)c1ccc(OC)cc1)c1ccco1 (centres undefined)	none
CC1CCCC(C)N1CC(C)(C)NS(=O)(=O)c1ccc(Cl)cc1 (centres undefined)	Lmaj promast 88.2
Cc1cccc(NC(=O)N2CCN(Cc3ccc4c(c3)OCO4)CC2)c1C	Lmaj promast 55.7
O=C(Nc1ccc(N2CCCC2)cc1)c1ccc(Br)o1	none
CCCCOP(=O)(OCCCC)C(Nc1ccccc1)c1ccc2c(c1)OCO2 (centres undefined)	WT yeast gro inh 65.0
NS(=O)(=O)c1ccc(NC(=O)COC(=O)COc2ccccc2)cc1	none
CCOC(=O)c1c(NC(=O)C2COc3ccccc3O2)sc2c1CCN(Cc1ccccc1)C2 (centres undefined)	Lmaj promast 58
CCN(CC)CCNC(=S)NC(=O)c1cn(-c2ccccc2)nc1-c1ccc(OC)cc1	Lmaj promast 91
CCN(CC)c1ccc(/C=N/Nc2nc3ccccc3[nH]2)cc1	Lmaj promast 100.0, WT yeast gro inh 78.5
O=C(c1ccc(Cl)cc1[N+](=O)[O-])N(Cc1ccccc1)Cc1ccccc1	WT yeast gro inh 60.9
COc1cccc(OC)c1C(=O)Nc1cc(C)nn1-c1nc2ccccc2[nH]1	Lmaj promast 66
CN(C)S(=O)(=O)c1cccc(NC(=O)c2n[nH]c(=O)c3ccccc23)c1	none
O=C(NCc1ccco1)c1cc([N+](=O)[O-])cc([N+](=O)[O-])c1	Lmaj promast 57.9
Clc1ccc(CNC2CCCC2)c(Cl)c1	Lmaj promast 93.8
CCOC(=O)c1cc2c(ccn2C)n1Cc1ccccc1C	none
CC1CCC(C(C)C)C(OCC(O)CNC(C)(C)C)C1 (centres undefined)	none
Cc1nc2cc(C(=O)N3c4ccccc4CC3C)ccc2s1 (centres undefined)	none
CC(C)(C)NCC(O)CON=C1c2ccccc2-c2ccccc21 (centres undefined)	Lmaj promast 98.8
CC(O)CNCCOc1ccccc1-c1ccccc1 (centres undefined)	none
CC1C/C(=C/c2cccn2C)C(=O)/C(=C/c2cccn2C)C1 (centres undefined)	Lmaj promast 86.3
CCc1cccc(CC)c1NC(=O)COC(=O)CC1c2ccccc2CCN1S(=O)(=O)c1ccc(F)cc1 (centres undefined)	Lmaj promast 97.8
O=C(NCc1cccs1)C(Cc1ccccc1)NS(=O)(=O)c1cccs1 (centres undefined)	none
OCCNCc1cccc(Br)c1	none
O=C(C1=C[C@@H](c2ccccc2)C[C@@H](OCCCCO)O1)N1CCOCC1	none
O=C(O)CC1S/C(=N/N=C/c2ccc(-c3ccc(Cl)cc3[N+](=O)[O-])o2)NC1=O (centres undefined)	Lmaj promast 99.4
CC(=S)/C=C1\Sc2ccccc2N1C	Lmaj promast 99.2
CC(C)c1nc(SCC(=O)Nc2ccc(N(C)C)cc2)c2ccccc2n1	none
COC(=O)c1ccc(C(=O)OC)c(NC(=O)CSCc2ccccc2Br)c1	none
CCCC(=O)N1CCN(c2ccc(NC(=O)c3ccc([N+](=O)[O-])o3)cc2)CC1	Lmaj promast 100.5
COc1cc2nc(Cl)nc(N3CCN(C)CC3)c2cc1OC	none
Cc1cc(C)nc(N/C(=N\S(=O)(=O)Cc2ccccc2)Nc2ccccc2Br)n1	none
O=C(/C=C/c1ccc2c(c1)OCCCO2)c1ccccc1O	WT yeast gro inh 67
O=C(NNc1nc(N2CCOCC2)nc(N2CCOCC2)n1)Nc1ccc(Cl)cc1	none
CC(C)c1ccccc1NC(=O)COC(=O)COc1ccccc1[N+](=O)[O-]	none
Cc1nn(CC(=O)OCC(=O)Nc2c(C(C)C)cccc2C(C)C)c(C)c1[N+](=O)[O-]	Lmaj promast 51.0
Cc1c(N=C2N=C(NC(=O)c3ccc(F)cc3)c3ccccc32)c(=O)n(-c2ccccc2)n1C	none
COc1ccc(/C=N/Nc2nc(-c3ccc(Cl)cc3)cc(C(F)(F)F)n2)cc1OC	WT yeast gro inh 63
O=C(COc1ccccc1Cl)N1CCN(c2ccc([N+](=O)[O-])c(N3CCOCC3)c2)CC1	none
O=C(C1CCN(c2ccc(N3CCOCC3)nn2)CC1)N1CCc2ccccc2C1	Lmaj promast 95.2
CN(Cc1ccccc1)C(=O)c1ccccc1NC(=O)c1ccco1	none
CCCCN(C)CCCNC(=O)C1CC(=O)N(Cc2ccc(OC)cc2)C1 (centres undefined)	none
CC1(C)CC(=O)c2cc(C(=O)N3CCCC(C)(C)C3)c(=O)n(-c3ccccc3)c2C1	Lmaj promast 82.5
c1ccc2nc3c(nc2c1)c1ccccc1n3CCN1CCOCC1	none
CCOc1ccc2ccccc2c1C(=O)N1CCN(c2ccccc2)CC1	Lmaj promast 82.8
CC(NC(=O)CCn1nc(-c2ccc(Cl)cc2)ccc1=O)c1ccccc1 (centres undefined)	none
COc1ccc(C(=O)N/N=C/c2cc3ccccc3[nH]c2=S)cc1	PMI act satM6P 2
